Test results as given in ChEMBL document CHEMBL1833817, “Synthesis and cytotoxicity of 8-cyano-3-substitutedalkyl-5-methyl-4-methylene-7-methoxy-3,4-dihydropyrido[4,3-d]pyrimidines” (Bioorg Med Chem Lett, 2011).

Assays:
Assay type in all cases: functional, cell-based
KB = assay: Cytotoxicity against human KB cells after 3 days by MTT assay; conditions: 72 h
How it was run: (§1)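 Exponential-phase cells seeded at 5 × 10⁴–1 × 10⁵ cells/mL in fresh medium, grown overnight, then treated with compounds dissolved in DMSO at selected concentrations for 3 days. MTT in PBS (10 mg/mL stock) added for 3 h. Formazan dissolved in DMSO and read at 540 nm, with PBS lacking MTT as blank. Inhibition rate taken from averaged OD; IC50 = concentration giving 50% growth inhibition. Coefficients of variation <10%.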

MGC-803 = assay: Cytotoxicity against human MGC803 cells after 3 days by MTT assay; conditions: MGC-803, 72 h; how it was run: as §1
[1] = Cytotoxicity against human CNE2 cells after 3 days by MTT assay; conditions: CNE-2, 72 h; how it was run: as §1

SMILES	IC50 (KB)	IC50 (MGC-803)	IC50 [1]
C=C1c2c(C)nc(OC)c(C#N)c2N=CN1CCc1ccc(Cl)cc1	> 50000 nM		
C=C1c2c(C)nc(OC)c(C#N)c2N=CN1Cc1ccc(OC)cc1	670 nM	670 nM	180 nM
C=C1c2c(C)nc(OC)c(C#N)c2N=CN1Cc1ccco1	> 50000 nM		
C=C1c2c(C)nc(OC)c(C#N)c2N=CN1Cc1ccc(Cl)cc1	20000 nM		
COc1nc(C)c2c(C)ncnc2c1C#N	> 50000 nM		
C=C1c2c(C)nc(OC)c(C#N)c2N=CN1Cc1ccccc1	> 50000 nM		
C=C1c2c(C)nc(OC)c(C#N)c2N=CN1Cc1cccc(C)c1	37000 nM		
C=C1c2c(C)nc(OC)c(C#N)c2N=CN1CC	> 50000 nM		
C=C1c2c(C)nc(OC)c(C#N)c2N=CN1CCCCCC	> 50000 nM		
C=C1c2c(C)nc(OC)c(C#N)c2N=CN1Cc1ccc(C)cc1	480 nM	590 nM	150 nM
C=C1c2c(C)nc(OC)c(C#N)c2N=CN1CCC	> 50000 nM		
